For assay [1], the system named is SK-BR-3. Description: Inhibition of HSP70-mediated antiapoptotic activity in human SKBR3 cells assessed as induction of caspase-3 cleavage after 24 hrs by Western blot analysis. Type of assay: cell-based. The method, boiled down:
(§1)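 SKBr3 cells were treated for 24 h. Lysates were probed by western blot for caspase-3 and PARP cleavage. Apaf-1 complexes were pulled down with Apaf-1 antibody (with control IgG) and immunoblotted.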

The target in assay [2] is Heat shock protein HSP 90-beta (Homo sapiens) (UniProt P08238). Description: Inhibition of HSP90-mediated antiapoptotic activity in human MCF7 cells assessed as induction of caspase-9 cleavage at 200 uM after 24 hrs by Western blot analysis. The format is cell-based.
Heat shock protein HSP 90-beta (Homo sapiens), sequence (P08238 whole entry): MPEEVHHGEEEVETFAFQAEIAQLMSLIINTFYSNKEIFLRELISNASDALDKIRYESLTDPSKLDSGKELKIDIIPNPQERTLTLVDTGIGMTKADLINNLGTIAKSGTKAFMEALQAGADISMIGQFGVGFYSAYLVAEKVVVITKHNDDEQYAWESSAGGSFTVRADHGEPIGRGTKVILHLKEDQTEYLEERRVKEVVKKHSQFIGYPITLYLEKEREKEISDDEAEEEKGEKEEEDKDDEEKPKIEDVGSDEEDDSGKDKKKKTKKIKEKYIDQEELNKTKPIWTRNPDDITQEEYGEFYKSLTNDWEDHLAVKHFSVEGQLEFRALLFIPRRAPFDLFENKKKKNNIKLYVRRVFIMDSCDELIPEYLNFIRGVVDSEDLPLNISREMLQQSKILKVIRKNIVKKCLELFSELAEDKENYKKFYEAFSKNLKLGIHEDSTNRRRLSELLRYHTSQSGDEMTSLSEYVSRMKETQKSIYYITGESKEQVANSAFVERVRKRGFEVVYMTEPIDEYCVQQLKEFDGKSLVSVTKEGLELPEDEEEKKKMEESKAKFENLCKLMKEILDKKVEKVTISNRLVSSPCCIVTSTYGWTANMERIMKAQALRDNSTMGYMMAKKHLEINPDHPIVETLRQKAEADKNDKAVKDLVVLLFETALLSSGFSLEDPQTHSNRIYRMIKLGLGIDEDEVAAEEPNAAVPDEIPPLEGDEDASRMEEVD
Assay [3] shares this target. Briefly: Inhibition of HSP90-mediated antiapoptotic activity in human SKBR3 cells assessed as induction of caspase-9 cleavage at 200 uM after 24 hrs by Western blot analysis. The format is cell-based. The conditions noted are these: SK-BR-3. The essentials:
(§2)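 SKBr3 breast cancer cells at 60–70% confluence treated 24 h with compound or DMSO vehicle. Lysates in 50 mM Tris pH 7.4, 150 mM NaCl, 1% NP-40, quantified by BCA. 20–100 µg resolved by SDS-PAGE, blotted to nitrocellulose and probed for cleaved caspase-3, caspase-9 and PARP, using 1:5,000 peroxidase secondary. β-actin or PI(3)K p85 served as loading control.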

The subject of assay [4] is NCI-H526. Briefly: Inhibition of HSP70-mediated antiapoptotic activity in human NCI-H526 cells assessed as release of Apaf-1 from chaperon complex after 24 hrs by Western blot analysis. Type of assay: cell-based. The method, boiled down:
(§3)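 NCI-H526 cells were treated for 24 h. PARP and caspase-3 cleavage were read by western blot of lysates in Tris/NaCl/NP-40 buffer. Apaf-1 complexes were immunoprecipitated with Apaf-1 antibody, using control IgG, then blotted.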

In assay [5] the test system is SK-BR-3. Briefly: Inhibition of HSP70-mediated antiapoptotic activity in human SKBR3 cells assessed as increase in caspase-3 activity after 24 hrs by Western blot analysis. The format is cell-based. A general note: In western blotting, separated proteins are transferred to a membrane and probed.
In assay [6] the test system is NCI-H526. Description: Inhibition of HSP70-mediated antiapoptotic activity in human NCI-H526 cells assessed as induction of caspase-3 cleavage after 24 hrs by Western blot analysis. Type of assay: cell-based. The method, boiled down: as §3
The test system of assay [7] is NCI-H526. Description: Inhibition of HSP70-mediated antiapoptotic activity in human NCI-H526 cells assessed as induction of PARP cleavage after 24 hrs by Western blot analysis. The format is cell-based. The essentials: as §3
In assay [8] the test system is SK-BR-3. Briefly: Inhibition of HSP70-mediated antiapoptotic activity in human SKBR3 cells assessed as induction of PARP cleavage after 24 hrs by Western blot analysis. Type of assay: cell-based. The method, boiled down:
as §1

Assay [9] concerns the target Heat shock protein HSP 90-beta (Homo sapiens) (UniProt P08238). Briefly: Inhibition of HSP90-mediated antiapoptotic activity in human SKBR3 cells assessed as induction of PARP cleavage at 200 uM after 24 hrs by Western blot analysis. Type of assay: cell-based. The conditions noted are these: SK-BR-3. The method, boiled down: as §2
Assay [10] has the same target. Description: Inhibition of HSP90-mediated antiapoptotic activity in human MCF7 cells assessed as induction of caspase-3 cleavage at 200 uM after 24 hrs by Western blot analysis. Type of assay: cell-based.
In assay [11] the test system is SK-BR-3. Briefly: Inhibition of HSP70-mediated antiapoptotic activity in human SKBR3 cells assessed as induction of cell growth arrest after 72 hrs by propidium iodide staining-based flow cytometry. On the technique in general: Flow cytometry measures light scatter and fluorescence of single cells or particles in a stream.
In assay [12] the target is Heat shock protein HSP 90-beta (Homo sapiens) (UniProt P08238). Description: Inhibition of HSP90-mediated antiapoptotic activity in human SKBR3 cells assessed as induction of caspase-3 cleavage at 200 uM after 24 hrs by Western blot analysis. The format is cell-based. The conditions noted are these: SK-BR-3. The method, boiled down:
as §2

Assay [13] shares this target. Description: Inhibition of HSP90-mediated antiapoptotic activity in human MCF7 cells assessed as induction of PARP cleavage at 200 uM after 24 hrs by Western blot analysis. The format is cell-based.

This note sets out measurements from ChEMBL document CHEMBL1240328, “Selective compounds define Hsp90 as a major inhibitor of apoptosis in small-cell lung cancer” (Nat Chem Biol, 2007).

Active and inactive are the calls of the source. No cut-off for these calls is given here.

As for `O=c1c(O)c(-c2ccc(O)c(O)c2)oc2cc(O)cc(O)c12`, the inhibition result in the assay on SK-BR-3 [1], in the assay on SK-BR-3 [5], in the assay on SK-BR-3 [8] and in the assay on SK-BR-3 [11] was “Active” throughout. The outcome in assay [2], in assay [3], in assay [9], in assay [10], in assay [12] and in assay [13] was inactive. Besides, the inhibition entry in the assay with NCI-H526 [4], with NCI-H526 [6] and in the assay on NCI-H526 [7] was “inactive” in each case.
